Assay results reported in ChEMBL document CHEMBL1938326, “Synthesis and in vitro and in vivo anticancer activity of novel phenylmethylene bis-isoxazolo[4,5-b]azepines” (Bioorg Med Chem Lett, 2012).
≈ marks a conversion by molar mass, not a printed value. Calls of active or inactive are those of the source. The calls are words filed in the database; no cut-off is given here.

Experiments:
[1] = system: HeLa; experiment: Cytotoxicity against human HeLa cells after 48 hrs by MTT assay; assay type: functional, cell-based
Summary of the method: (§1)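 Cells grown with 10% FBS, 1% L-glutamine and antibiotics at 37 °C, 5% CO₂. Seeded at 1 × 10⁵ cells/mL and incubated 24 h. Compounds added from DMSO stocks, final DMSO <1%, for 48 h. MTT (2.5 mg/mL) added for 2 h, then OD read at 490 nm. IC50 (50% reduction in OD versus untreated) taken from dose–response curves; three independent determinations.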

[2] = system: MCF7; experiment: Cytotoxicity against human MCF7 cells after 48 hrs by MTT assay; assay type: functional, cell-based; details: MCF7, 48 h; summary of the method: as §1
[3] = Cytotoxicity against […] cells after 48 hrs by MTT assay; assay type: functional, cell-based; details: Mus musculus, Ehrlich; summary of the method: as §1
[4] = Antitumor activity against […] cells xenografted in Swiss albino mouse assessed as packed cell volume at 5 mg/kg, ip qd administered for 9 days measured after 14 days (reference value: 2.8 +/- 0.5 ml); assay type: functional, Ehrlich; details: route intraperitoneal
[5] = system: Mus musculus; experiment: Protective effect on haemopoietic system in Swiss albino mouse xenografted with […] cells assessed as change in hemoglobin level at 5 mg/kg, ip qd administered for 9 days measured after 14 days (reference value: 5.8 +/- 0.7 g%); assay type: functional, Ehrlich; details: route intraperitoneal
Summary of the method: (§2)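 Swiss albino female mice (8 weeks, n = 10 per group) inoculated ip with EAC cells (0.2 mL of 2 × 10⁶ cells/mouse), then dosed daily for 9 days starting 24 h after inoculation. On day 14, hemoglobin, RBC, WBC and differential leukocyte counts were compared with uninoculated normal and EAC control groups; mean ± SEM.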

[6] = Antitumor activity against […] cells xenografted in Swiss albino mouse assessed as mean survival time at 10 mg/kg, ip qd administered for 9 days measured after 14 days (reference value: 13.7+/- 0.4 days); assay type: functional, Ehrlich; details: route intraperitoneal
Summary of the method: (§3)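 Female Swiss albino mice, 8 weeks old and 20–25 g, received 0.2 mL of 2 × 10⁶ EAC cells/mouse i.p. on day 0. Daily dosing started 24 h later and ran 9 days; controls received sterile saline i.p. After day-14 sacrifice of five per group, mortality was recorded daily for 30 days. MST = (first + last death day)/2; %ILS = [(MST treated/MST control) − 1] × 100.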

[7] = system: Mus musculus; experiment: Protective effect on haemopoietic system in Swiss albino mouse xenografted with […] cells assessed as RBC count at 5 mg/kg, ip qd administered for 9 days measured after 14 days; assay type: functional, organism-based; parameters: dose 5 mg/kg; details: Ehrlich; summary of the method: as §2
[8] = system: Mus musculus; experiment: Protective effect on haemopoietic system in Swiss albino mouse xenografted with […] cells assessed as change in lymphocytes count at 5 mg/kg, ip qd administered for 9 days measured after 14 days (reference value: 23 +/- 0.6 %); assay type: functional, Ehrlich; details: route intraperitoneal; summary of the method: as §2
[9] = system: Ehrlich; experiment: Antitumor activity against […] cells xenografted in Swiss albino mouse assessed as viable tumor cell count at 10 mg/kg, ip qd administered for 9 days measured after 14 days by trypan blue assay; assay type: functional, organism-based; parameters: dose 10 mg/kg
[10] = system: Mus musculus; experiment: Protective effect on haemopoietic system in Swiss albino mouse xenografted with […] cells assessed as change in monocytes count at 5 mg/kg, ip qd administered for 9 days measured after 14 days (reference value: 2.4 +/- 0.1 %); assay type: functional, Ehrlich; details: route intraperitoneal; summary of the method: as §2
[11] = system: Mus musculus; experiment: Protective effect on haemopoietic system in Swiss albino mouse xenografted with […] cells assessed as change in neutrophils count at 5 mg/kg, ip qd administered for 9 days measured after 14 days (reference value: 73 +/- 1.3 %); assay type: functional, Ehrlich; details: route intraperitoneal; summary of the method: as §2
[12] = system: Mus musculus; experiment: Toxicity in Swiss albino mouse xenografted with […] cells assessed as change in body weight at 10 mg/kg, ip qd administered for 9 days measured after 14 days (reference value: 12.2 +/- 0.8 g); assay type: organism-based, Ehrlich; parameters: dose 10 mg/kg, route intraperitoneal; details: in vivo, 336 h
[13] = system: Mus musculus; experiment: Protective effect on haemopoietic system in Swiss albino mouse xenografted with […] cells assessed as change in hemoglobin level at 10 mg/kg, ip qd administered for 9 days measured after 14 days (reference value: 5.8 +/- 0.7 g%); assay type: functional, Ehrlich; details: route intraperitoneal; summary of the method: as §2
[14] = system: Mus musculus; experiment: Protective effect on haemopoietic system in Swiss albino mouse xenografted with […] cells assessed as WBC count at 5 mg/kg, ip qd administered for 9 days measured after 14 days; assay type: functional, organism-based; parameters: dose 5 mg/kg; details: Ehrlich; summary of the method: as §2
[15] = system: Mus musculus; experiment: Protective effect on haemopoietic system in Swiss albino mouse xenografted with […] cells assessed as change in lymphocytes count at 10 mg/kg, ip qd administered for 9 days measured after 14 days (reference value: 23 +/- 0.6 %); assay type: functional, Ehrlich; details: route intraperitoneal; summary of the method: as §2
[16] = system: Mus musculus; experiment: Reduction in ascetic fluid volume in Swiss albino mouse xenografted with […] cells at 5 to 10 mg/kg, ip qd administered for 9 days measured after 14 days; assay type: functional, organism-based; details: Ehrlich
[17] = Antitumor activity against […] cells xenografted in Swiss albino mouse assessed as mean survival time at 5 mg/kg, ip qd administered for 9 days measured after 14 days (reference value: 13.7+/- 0.4 days); assay type: functional, Ehrlich; details: route intraperitoneal; summary of the method: as §3
[18] = system: Mus musculus; experiment: Protective effect on haemopoietic system in Swiss albino mouse xenografted with […] cells assessed as RBC count at 10 mg/kg, ip qd administered for 9 days measured after 14 days; assay type: functional, organism-based; parameters: dose 10 mg/kg; details: Ehrlich; summary of the method: as §2
[19] = Antitumor activity against […] cells xenografted in Swiss albino mouse assessed as increase in life span at 5 mg/kg, ip qd administered for 9 days; assay type: functional, Ehrlich; details: route intraperitoneal; summary of the method: as §3
[20] = Antitumor activity against […] cells xenografted in Swiss albino mouse assessed as increase in life span at 10 mg/kg, ip qd administered for 9 days; assay type: functional, Ehrlich; details: route intraperitoneal; summary of the method: as §3
[21] = system: Mus musculus; experiment: Protective effect on haemopoietic system in Swiss albino mouse xenografted with […] cells assessed as change in neutrophils count at 10 mg/kg, ip qd administered for 9 days measured after 14 days (reference value: 73 +/- 1.3 %); assay type: functional, Ehrlich; details: route intraperitoneal; summary of the method: as §2
[22] = Antitumor activity against […] cells xenografted in Swiss albino mouse assessed as change in tumor volume at 5 mg/kg, ip qd administered for 9 days measured after 14 days (reference value: 12.1 +/- 0.9 ml); assay type: functional, Ehrlich; details: route intraperitoneal
[23] = Antitumor activity against […] cells xenografted in Swiss albino mouse assessed as packed cell volume at 10 mg/kg, ip qd administered for 9 days measured after 14 days (reference value: 2.8 +/- 0.5 ml); assay type: functional, Ehrlich; details: route intraperitoneal
[24] = Antitumor activity against […] cells xenografted in Swiss albino mouse assessed as change in tumor volume at 10 mg/kg, ip qd administered for 9 days measured after 14 days (reference value: 12.1 +/- 0.9 ml); assay type: functional, Ehrlich; details: route intraperitoneal
[25] = system: Mus musculus; experiment: Protective effect on haemopoietic system in Swiss albino mouse xenografted with […] cells assessed as change in monocytes count at 10 mg/kg, ip qd administered for 9 days measured after 14 days (reference value: 2.4 +/- 0.1 %); assay type: functional, Ehrlich; details: route intraperitoneal; summary of the method: as §2
[26] = system: Mus musculus; experiment: Toxicity in Swiss albino mouse xenografted with human EAC cells assessed as change in body weight at 5 mg/kg, ip qd administered for 9 days measured after 14 days (reference value: 12.2 +/- 0.8 g); assay type: organism-based, Ehrlich; parameters: dose 5 mg/kg, route intraperitoneal; details: in vivo, 336 h
[27] = system: Mus musculus; experiment: Protective effect on haemopoietic system in Swiss albino mouse xenografted with […] cells assessed as WBC count at 10 mg/kg, ip qd administered for 9 days measured after 14 days; assay type: functional, organism-based; parameters: dose 10 mg/kg; details: Ehrlich; summary of the method: as §2
[28] = system: Ehrlich; experiment: Antitumor activity against […] cells xenografted in Swiss albino mouse assessed as viable tumor cell count at 5 mg/kg, ip qd administered for 9 days measured after 14 days by trypan blue assay; assay type: functional, organism-based; parameters: dose 5 mg/kg

Cc1noc2c1N=C(c1ccccc1)CC(c1ccccc1)C2C(c1ccccc1)C1c2onc(C)c2N=C(c2ccccc2)CC1c1ccccc1 (centres undefined)
IC50 [1]: 68.7 µg/mL (≈ 99.2 µM)
IC50 [2]: 68.9 µg/mL (≈ 99.4 µM)
IC50 [3]: 66.5 µg/mL (≈ 96 µM)

Cc1noc2c1N=C(c1ccccc1)CC(c1ccccc1)C2C(c1ccc(Cl)cc1)C1c2onc(C)c2N=C(c2ccccc2)CC1c1ccccc1 (centres undefined)
IC50 [1]: 55.9 µg/mL (≈ 76.9 µM)
IC50 [2]: 59 µg/mL (≈ 81.1 µM)
IC50 [3]: 60.4 µg/mL (≈ 83 µM)

COc1ccc(C(C2c3onc(C)c3N=C(c3ccccc3)CC2c2ccccc2)C2c3onc(C)c3N=C(c3ccccc3)CC2c2ccccc2)cc1 (centres undefined)
IC50 [1]: 65.9 µg/mL (≈ 91.2 µM)
IC50 [2]: 57.3 µg/mL (≈ 79.3 µM)
IC50 [3]: 41.9 µg/mL (≈ 58 µM)

COc1ccc(C2CC(c3ccccc3)=Nc3c(C)noc3C2C(c2ccccc2)C2c3onc(C)c3N=C(c3ccccc3)CC2c2ccc(OC)cc2)cc1 (centres undefined)
IC50 [1]: 45.6 µg/mL (≈ 60.6 µM)
IC50 [2]: 53.8 µg/mL (≈ 71.5 µM)
IC50 [3]: 40.1 µg/mL (≈ 53.3 µM)

Cc1noc2c1N=C(c1ccco1)CC(c1ccccc1)C2C(c1ccccc1)C1c2onc(C)c2N=C(c2ccco2)CC1c1ccccc1 (centres undefined)
IC50 [1]: 32.7 µg/mL (≈ 48.6 µM)
Activity [4]: 2.1 mL
Activity [5]: 6 g%
MSD [6]: 18.3 days
Activity [7]: Active
Activity [8]: 29%
Activity [9]: Active
Activity [10]: 2.1%
Activity [11]: 63%
Activity [12]: 9.6 g
Activity [13]: 7.4 g%
Activity [14]: Active
Activity [15]: 46%
Activity [16]: Active
MSD [17]: 14.9 days
Activity [18]: Active
Activity [19]: 8.8%
Activity [20]: 33.6%
Activity [21]: 49%
IC50 [2]: 35.9 µg/mL (≈ 53.4 µM)
Activity [22]: 11 mL
Activity [23]: 1.6 mL
Activity [24]: 8.5 mL
Activity [25]: 1.7%
Activity [26]: 10.6 g
IC50 [3]: 28.9 µg/mL (≈ 43 µM)
Activity [27]: Active

Cc1ccc(C(C2c3onc(C)c3N=C(c3ccccc3)CC2c2ccccc2)C2c3onc(C)c3N=C(c3ccccc3)CC2c2ccccc2)cc1 (centres undefined)
IC50 [1]: 38.4 µg/mL (≈ 54.3 µM)
IC50 [2]: 41.9 µg/mL (≈ 59.3 µM)
IC50 [3]: 48.2 µg/mL (≈ 68.2 µM)

Cc1noc2c1N=C(c1cccs1)CC(c1ccccc1)C2C(c1ccccc1)C1c2onc(C)c2N=C(c2cccs2)CC1c1ccccc1 (centres undefined)
IC50 [1]: 28.5 µg/mL (≈ 40.4 µM)
Activity [4]: 1.8 mL
Activity [5]: 7.3 g%
MSD [6]: 23.8 days
Activity [7]: Active
Activity [28]: Active
Activity [8]: 35%
Activity [9]: Active
Activity [10]: 1.9%
Activity [11]: 54%
Activity [12]: 6.7 g
Activity [13]: 8.5 g%
Activity [14]: Active
Activity [15]: 51%
Activity [16]: Active
MSD [17]: 17.8 days
Activity [18]: Active
Activity [19]: 29.9%
Activity [20]: 73.7%
Activity [21]: 36%
IC50 [2]: 24.1 µg/mL (≈ 34.2 µM)
Activity [22]: 7.3 mL
Activity [23]: 1.1 mL
Activity [24]: 4.9 mL
Activity [25]: 1.4%
Activity [26]: 8.3 g
IC50 [3]: 26.1 µg/mL (≈ 37 µM)
Activity [27]: Active

Cc1ccc(C2=Nc3c(C)noc3C(C(c3ccccc3)C3c4onc(C)c4N=C(c4ccc(C)cc4)CC3c3ccccc3)C(c3ccccc3)C2)cc1 (centres undefined)
IC50 [1]: 55.1 µg/mL (≈ 76.4 µM)
IC50 [2]: 55.9 µg/mL (≈ 77.5 µM)
IC50 [3]: 50.1 µg/mL (≈ 69.5 µM)

Cc1noc2c1N=C(c1ccc(Cl)cc1)CC(c1ccccc1)C2C(c1ccccc1)C1c2onc(C)c2N=C(c2ccc(Cl)cc2)CC1c1ccccc1 (centres undefined)
IC50 [1]: 60.2 µg/mL (≈ 79 µM)
IC50 [2]: 61.1 µg/mL (≈ 80.2 µM)
IC50 [3]: 58.5 µg/mL (≈ 76.8 µM)

Cc1ccc(C2CC(c3ccccc3)=Nc3c(C)noc3C2C(c2ccccc2)C2c3onc(C)c3N=C(c3ccccc3)CC2c2ccc(C)cc2)cc1 (centres undefined)
IC50 [1]: 53.3 µg/mL (≈ 73.9 µM)
IC50 [2]: 50.1 µg/mL (≈ 69.5 µM)
IC50 [3]: 51.6 µg/mL (≈ 71.6 µM)
